Reference: paper PMC7007330 (Molecular microbiology, 2019)
“Also recorded” adds a separate entry of the source. Where two headings read alike, the source gives them in different places.

Key:
[1] = system: wild-type C. trachomatis L2; test: Progeny assay; format: cell-based, Chlamydia trachomatis; conditions: L929 cells; BKA 0.25 μM, HQNO 1 μM; 36 hpi then passaged
Method in brief: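 L929 cells were infected with C. trachomatis L2 wild-type or RsbU* strains, with BKA (0.25 μM) and HQNO (1 μM) added at infection where indicated. At 36 hpi, wells were either fixed and stained with MicroTrack reagent, or water-lysed and passaged onto fresh host monolayers, then fixed and stained 36 h later. IFUs were counted, and fold change was taken as post-passage IFUs relative to first-36 h IFUs.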

[2] = system: ATP translocases; conditions: cited from earlier work
[3] = system: wild-type Chlamydia trachomatis L2; test: Growth curves with chemical inhibitors; format: cell-based; conditions: L929 cells; HQNO 1 μM, BKA 0.25 μM added at infection; 0-72 hpi
[4] = system: RsbU* mutant; test: Immunofluorescence microscopy of infected L929 cells, RsbU* mutant; format: cell-based, Chlamydia trachomatis; conditions: 24 and 72 hours
Method in brief: (§1)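 L929 monolayers were grown to confluency on slides and infected with wild-type C. trachomatis L2 or RsbU* mutant. HQNO or BKA was added immediately after infection where indicated. At 24 and 72 hpi, cells were fixed in 100% methanol (10 min, RT), washed with HBSS then PBS, and stained with MicroTrack reagent (1:40 in PBS, 1 h 50 min, RT). Nuclei were stained with DAPI (10 min, RT, dark) and samples mounted in antifade. Imaging was by spinning-disk confocal at 150X, 7 Z-stacks, maximum projection.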

[5] = system: wild-type C. trachomatis L2; test: Immunofluorescence microscopy of infected L929 cells, wild-type; format: cell-based, Chlamydia trachomatis
Method in brief: as §1

[6] = system: RsbU* mutant strain of C. trachomatis L2; test: Growth curves with chemical inhibitors; format: cell-based, Chlamydia trachomatis; conditions: L929 cells; HQNO 1 μM added at infection
[7] = system: sodium-dependent NADH dehydrogenase; conditions: low concentrations (1 μM); cited from earlier work
[8] = target: T1, RsbU45–313 K140A (Chlamydia trachomatis, UniProt A0A0H3MDU0, K140A); test: Surface plasmon resonance, K140A variant; format: binding; conditions: read-out: KD (estimated, steady state affinity), SPR, PBS
T1 sequence (A0A0H3MDU0 45-313 K140A): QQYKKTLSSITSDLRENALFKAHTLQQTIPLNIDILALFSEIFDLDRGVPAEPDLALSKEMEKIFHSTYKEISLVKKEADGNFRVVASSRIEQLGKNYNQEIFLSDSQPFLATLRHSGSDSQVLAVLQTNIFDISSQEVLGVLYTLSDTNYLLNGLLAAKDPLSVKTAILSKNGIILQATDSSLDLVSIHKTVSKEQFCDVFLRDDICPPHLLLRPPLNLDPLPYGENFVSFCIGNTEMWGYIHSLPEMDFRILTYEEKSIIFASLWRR

[9] = target: T2, RsbU45–313 R134A (Chlamydia trachomatis, UniProt A0A0H3MDU0, R134A); test: Surface plasmon resonance, R134A variant; format: binding; conditions: read-out: KD (estimated, steady state affinity), SPR, PBS
T2 sequence (A0A0H3MDU0 45-313 R134A): T1 sequence (A0A0H3MDU0 45-313 K140A)

[10] = target: T3, RsbU45–313 K140A/R134A (Chlamydia trachomatis, UniProt A0A0H3MDU0, K140A/R134A); test: Surface plasmon resonance, K140A/R134A variant; format: binding; conditions: read-out: KD (estimated, steady state affinity), SPR, PBS
T3 sequence (A0A0H3MDU0 45-313 R134A/K140A): T1 sequence (A0A0H3MDU0 45-313 K140A)

[11] = target: T4, RsbU45–313 (Chlamydia trachomatis, UniProt A0A0H3MDU0); test: Differential scanning fluorimetry; format: binding
[12] = target: T5, RsbU45–313 Q137A (Chlamydia trachomatis, UniProt A0A0H3MDU0, Q137A); test: Surface plasmon resonance, Q137A variant; format: binding; conditions: read-out: KD (estimated, steady state affinity), SPR, PBS
T5 sequence (A0A0H3MDU0 45-313 Q137A): T1 sequence (A0A0H3MDU0 45-313 K140A)

[13] = target: WT RsbU45–313 (Chlamydia trachomatis, UniProt A0A0H3MDU0); format: binding; conditions: for SPR dose-dependent binding curves: Figure S3; for binding in initial SPR screening: ligands at 100 μM and 1 mM
[14] = target: T4, RsbU45–313; test: biochemical; format: binding
[15] = 5 mM and 10 mM ligand, 10 μM RsbU45–313

Structure (SMILES): CO[C@H](C/C=C\C=C\CC/C=C/C[C@H](C)/C=C/C(=C\C(=O)O)CC(=O)O)/C(C)=C\C=C(/C)C(=O)O [BKA, bongkrekic acid]
- progeny production (IFUs) [1]: decrease in IFUs produced
- inhibition of ATP translocases [2]: inhibit ATP translocases
- growth of wild-type Chlamydia (secY vs rpp30 genome copies) [3]: decrease in the growth of wild-type Chlamydia
- levels of RsbU* Chlamydia or their dispersion within the host cell [4]: appeared to have no effect
- morphology by confocal microscopy ([5]; 24 and 72 hours): No obvious morphological abnormalities

Structure (SMILES): CCCCCCCc1cc(O)c2ccccc2[n+]1[O-] [HQNO, 2-heptyl-4-hydrosyquinoline N-oxide]
- progeny production (IFUs) [1]: decrease in the number of IFUs produced compared to the initial infection
- growth of RsbU* mutant (secY vs rpp30 genome copies) [6]: does not have an additive effect on the growth defect
- growth of wild-type Chlamydia (secY vs rpp30 genome copies) [3]: not statistically different from the RsbU* mutant growth at any time point; also recorded: marked reduction in growth
- levels of RsbU* Chlamydia or their dispersion within the host cell [4]: appeared to have no effect
- inhibition of sodium-dependent NADH dehydrogenase [7]: selectively inhibit
- inclusion morphology by confocal microscopy ([5]; 24 hours post-infection): formed smaller inclusions and appear to contain fewer EBs
- inclusion morphology by confocal microscopy ([5]; 72 hours post-infection): inclusions that were grossly under-full

Structure (SMILES): O=C(O)CCC(=O)C(=O)O [alpha-ketoglutarate]
- Kd [8]: 597 µM
- Kd [9]: 526 µM
- Kd [10]: 558 µM
- DSF temperature shift [11, 15]: Significant stabilizing temperature shifts
- Kd [12]: 548 µM
- SPR dose-dependent binding curves [13]: show dose-dependent binding
- binding in initial SPR screening [13]: binding was only observed
- Kd ([13]; read-out: KD (estimated, steady state affinity), SPR, WT RsbU45–313, PBS): 419 µM
- Kd ([14]; read-out: KD (ITC), single trial, 30 μM protein, PBS, data not shown): 25.8 µM

Structure (SMILES): O=C(O)CC(O)C(=O)O (stereo not shown) [malate]
- DSF temperature shift [11, 15]: Significant stabilizing temperature shifts
- SPR dose-dependent binding curves [13]: show dose-dependent binding
- binding in initial SPR screening [13]: binding was only observed
- Kd [14]: 22 µM

Structure (SMILES): O=C(O)CC(=O)O [malonate]
- SPR dose-dependent binding curves [13]: do not appear to be binding

Structure (SMILES): O=C(O)CC(=O)C(=O)O [oxaloacetate]
- DSF temperature shift ([11]; highest ligand concentration tested, only in one of two biological replicates): significant positive temperature shift
- SPR dose-dependent binding curves [13]: show dose-dependent binding
- binding in initial SPR screening [13]: binding was only observed
- Kd [14]: 55.5 µM

Structure (SMILES): O=C(O)CCC(=O)O [succinate]
- SPR dose-dependent binding curves [13]: do not appear to be binding
